# Reference: ChEMBL document CHEMBL1147668, “New 2-alkylidene 1alpha,25-dihydroxy-19-norvitamin D3 analogues of high intestinal activity: synthesis and biological evaluation of 2-(3'-alkoxypropylidene) and 2-(3'-hydroxypropylidene) derivatives” (J Med Chem, 2006)
# Where “and” joins values, the source holds several entries; their conditions need not be identical. Equal values may be shown once. Calls of active or inactive are those of the source. The calls are words filed in the database; no cut-off is given here.
# How the values were obtained:
# Mus musculus = assay: Increase of calcium level in po dosed CD1 mouse serum; assay type: functional, organism-based
# How it was run: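 Female CD-1 mice, 6-7 weeks, on 0.47% Ca diet, acclimated 5-7 days. Single gastric gavage dose formulated in Neobee oil with 5% ethanol at 4 mL/kg. Serum calcium measured by atomic absorption at several timepoints after dosing, including day 3.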
# [1] = target: T1, Vitamin D3 receptor (Homo sapiens) (UniProt P11473); assay: Induction of differentiation of human HL60 promyelocytes to monocytes; assay type: functional
# T1 sequence (whole entry): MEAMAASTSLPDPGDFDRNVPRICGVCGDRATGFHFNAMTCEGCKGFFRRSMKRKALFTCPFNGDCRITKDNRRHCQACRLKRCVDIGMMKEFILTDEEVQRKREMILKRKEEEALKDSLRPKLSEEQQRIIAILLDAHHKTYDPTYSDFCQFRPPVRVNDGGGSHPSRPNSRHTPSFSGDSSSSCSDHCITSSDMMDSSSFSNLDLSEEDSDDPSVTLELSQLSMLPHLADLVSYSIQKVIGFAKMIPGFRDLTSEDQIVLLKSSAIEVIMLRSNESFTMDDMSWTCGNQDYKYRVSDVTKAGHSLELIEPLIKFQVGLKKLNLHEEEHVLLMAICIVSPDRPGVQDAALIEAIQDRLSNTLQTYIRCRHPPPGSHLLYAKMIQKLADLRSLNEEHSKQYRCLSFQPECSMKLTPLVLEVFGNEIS
# Rattus norvegicus [2] = assay: Calcium mobilization in vitamin D deficient ip dosed Sprague-Dawley rat
# [3] = target: T2, Vitamin D3 receptor (Rattus norvegicus) (UniProt P13053); assay: Induction of vitamin D mediated transactivation in rat ROS17/2.8 cell luciferase assay; assay type: functional
# T2 sequence (whole entry): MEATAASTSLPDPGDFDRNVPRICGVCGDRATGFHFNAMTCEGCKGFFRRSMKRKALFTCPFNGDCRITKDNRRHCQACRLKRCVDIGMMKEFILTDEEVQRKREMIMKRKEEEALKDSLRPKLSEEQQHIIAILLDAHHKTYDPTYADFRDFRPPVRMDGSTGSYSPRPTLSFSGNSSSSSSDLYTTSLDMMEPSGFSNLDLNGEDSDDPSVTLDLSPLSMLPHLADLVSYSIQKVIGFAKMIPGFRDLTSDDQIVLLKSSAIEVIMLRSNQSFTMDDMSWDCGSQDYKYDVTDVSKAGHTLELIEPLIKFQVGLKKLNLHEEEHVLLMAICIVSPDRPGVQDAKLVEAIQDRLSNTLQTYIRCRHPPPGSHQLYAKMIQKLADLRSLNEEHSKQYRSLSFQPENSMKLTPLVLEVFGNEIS
# How it was run: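 ROS 17/2.8 cells stably carrying a 24-hydroxylase promoter-luciferase reporter were dosed over a concentration range. Luciferase was measured by luminometer 16 h later.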
# Rattus norvegicus [4] = assay: Calcium mobilization in vitamin D deficient ip dosed Sprague-Dawley rat bone; assay type: functional, organism-based
# How it was run: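 Rats depleted of vitamin D and kept on 0.02% Ca diet; four consecutive daily ip doses in 0.1 mL 1,2-propanediol/ethanol (95:5). Serum drawn 24 h after last dose; calcium by atomic absorption with 0.1% lanthanum chloride; rise in serum calcium taken as bone calcium mobilization.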
SMILES,Activity (Mus musculus),ED50 [1],Activity (Rattus norvegicus [2]),ED50 [3] [nM],Activity (Rattus norvegicus [4])
COCOCCC=C1[C@H](O)CC(=C/C=C2\CCC[C@@]3(C)C2CCC3[C@H](C)CCCC(C)(C)O)C[C@H]1O (stereo partly drawn),Active,4.7 nM,Active,3.8,Active
C[C@@H](CCCC(C)(C)O)C1CCC2/C(=C/C=C3C[C@@H](O)C(=CCCO)[C@H](O)C3)CCC[C@@]21C (stereo partly drawn),,,Active,0.0065,Active
C[C@H](CCCC(C)(C)O)C1CCC2/C(=C/C=C3C[C@@H](O)C(=CCCO)[C@H](O)C3)CCC[C@@]21C (stereo partly drawn),Active,3 nM and 1.3 nM,Active,0.042,Active
